pEC50: −log10 of the molar value. Active and inactive are the calls of the source. The calls are words filed in the database; no cut-off is given here.
Experiments:
INS1 [1] = assay: Cytoprotective activity in rat INS-1 cells assessed as protection against tunicamycin-induced ER stress-mediated reduction in cell viability after 3 days by CellTiter-Glo assay; conditions: INS1, 72 h
INS1 [2] = assay: Cytoprotective activity in rat INS-1 cells assessed as protection against tunicamycin-induced ER stress-mediated reduction in cell viability after 3 days by CellTiter-Glo assay relative tunicamycin; type: functional; conditions: INS1, 72 h
Summary of the method: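 INS-1 cells, 3×10^3 per well, were co-treated with tunicamycin 0.1 μg/mL and compound for 72 h. Viability was read as intracellular ATP by luminescence and expressed as fold of no-tunicamycin cells. EC50 and maximum activity were taken as the increase in viability versus tunicamycin alone. Triplicate wells, three independent experiments.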

[3] = biological target: T1, Eukaryotic translation initiation factor 2-alpha kinase 3 (Rattus norvegicus) (UniProt Q9Z1Z1); assay: Inhibition of tunicamycin ER stress-induced PERK activation in rat INS-1 cells assessed as suppression of tunicamycin-induced increase in ATF4 protein levels up to 10 uM after 8 hrs by Western blot analysis; type: cell-based
T1 sequence (whole entry): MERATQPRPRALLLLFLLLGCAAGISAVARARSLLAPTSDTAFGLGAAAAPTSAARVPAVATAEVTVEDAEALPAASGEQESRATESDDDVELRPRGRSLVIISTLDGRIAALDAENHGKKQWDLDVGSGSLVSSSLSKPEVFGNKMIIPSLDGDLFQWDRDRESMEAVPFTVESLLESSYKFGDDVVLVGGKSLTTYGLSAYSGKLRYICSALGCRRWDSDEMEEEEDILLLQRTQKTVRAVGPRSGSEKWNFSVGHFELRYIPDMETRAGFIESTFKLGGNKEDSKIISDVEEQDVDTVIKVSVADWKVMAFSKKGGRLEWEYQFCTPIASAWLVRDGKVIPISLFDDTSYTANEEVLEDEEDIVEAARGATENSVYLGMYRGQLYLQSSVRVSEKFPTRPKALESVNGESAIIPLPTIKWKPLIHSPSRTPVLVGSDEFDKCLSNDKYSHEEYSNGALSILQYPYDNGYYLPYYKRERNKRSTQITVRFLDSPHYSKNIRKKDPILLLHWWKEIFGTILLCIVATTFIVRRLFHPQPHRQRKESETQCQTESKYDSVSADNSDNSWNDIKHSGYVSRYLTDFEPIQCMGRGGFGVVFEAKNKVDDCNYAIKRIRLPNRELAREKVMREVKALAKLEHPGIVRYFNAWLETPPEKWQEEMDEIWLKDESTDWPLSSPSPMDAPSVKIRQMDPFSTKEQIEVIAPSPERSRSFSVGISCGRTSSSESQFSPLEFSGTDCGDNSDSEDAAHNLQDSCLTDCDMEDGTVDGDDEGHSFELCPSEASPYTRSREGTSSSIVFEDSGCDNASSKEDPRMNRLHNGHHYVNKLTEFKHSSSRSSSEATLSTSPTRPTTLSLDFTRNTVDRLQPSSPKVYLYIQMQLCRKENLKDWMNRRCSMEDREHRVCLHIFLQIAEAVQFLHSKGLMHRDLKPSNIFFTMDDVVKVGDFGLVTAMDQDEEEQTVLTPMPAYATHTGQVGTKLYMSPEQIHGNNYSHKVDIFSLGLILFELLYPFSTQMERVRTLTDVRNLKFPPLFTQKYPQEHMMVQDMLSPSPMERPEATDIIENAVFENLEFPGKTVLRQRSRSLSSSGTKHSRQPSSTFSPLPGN
Summary of the method: (§1)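 INS-1 cells were exposed to tunicamycin 0.1 μg/mL with compound or DMSO for 8 h. Lysates were immunoblotted for ATF4 and CHOP (1:1000). Bands were quantified by densitometry and normalized to α-tubulin; 3 independent experiments.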

[4] = biological target: T2, Cyclic AMP-dependent transcription factor ATF-6 alpha (Rattus norvegicus) (UniProt G3V909); assay: Inhibition of tunicamycin ER stress-induced ATF6 activation in rat INS-1 cells assessed as suppression of increase in Bip mRNA levels up to 10 uM after 8 hrs by qRT-PCR analysis; type: cell-based
T2 sequence (whole entry): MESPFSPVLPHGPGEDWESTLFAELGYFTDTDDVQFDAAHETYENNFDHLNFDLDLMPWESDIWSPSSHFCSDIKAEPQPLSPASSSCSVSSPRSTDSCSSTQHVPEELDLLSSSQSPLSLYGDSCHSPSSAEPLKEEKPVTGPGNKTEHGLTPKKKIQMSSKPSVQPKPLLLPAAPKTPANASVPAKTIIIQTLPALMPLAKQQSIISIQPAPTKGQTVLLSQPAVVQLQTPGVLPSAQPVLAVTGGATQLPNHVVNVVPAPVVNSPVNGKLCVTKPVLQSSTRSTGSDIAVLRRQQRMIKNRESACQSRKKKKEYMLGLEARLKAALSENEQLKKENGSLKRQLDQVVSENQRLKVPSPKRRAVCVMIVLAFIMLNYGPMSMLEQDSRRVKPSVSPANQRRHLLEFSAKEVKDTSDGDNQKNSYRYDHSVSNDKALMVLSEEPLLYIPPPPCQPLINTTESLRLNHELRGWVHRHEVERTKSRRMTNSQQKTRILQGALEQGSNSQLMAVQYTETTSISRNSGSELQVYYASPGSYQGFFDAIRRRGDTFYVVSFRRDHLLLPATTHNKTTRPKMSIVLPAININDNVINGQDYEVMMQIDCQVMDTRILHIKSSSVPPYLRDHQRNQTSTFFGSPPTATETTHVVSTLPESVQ
Summary of the method: (§2)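 INS-1 cells, 4×10^5 per well, were exposed to tunicamycin 0.1 μg/mL with compound or DMSO for 8 h. qRT-PCR for ATF4, CHOP, Bip, GRP94, or spliced XBP1 using splicing-specific primers. Values were normalized to cyclophilin A by ΔΔCt and given as fold over untreated control. Triplicate wells, 3 independent experiments.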

[5] = biological target: T2, Cyclic AMP-dependent transcription factor ATF-6 alpha (Rattus norvegicus); assay: Inhibition of tunicamycin ER stress-induced ATF6 activation in rat INS-1 cells assessed as suppression of increase in […] mRNA levels up to 10 uM after 8 hrs by qRT-PCR analysis; type: cell-based; summary of the method: as §2
[6] = biological target: T1, Eukaryotic translation initiation factor 2-alpha kinase 3 (Rattus norvegicus); assay: Inhibition of tunicamycin ER stress-induced PERK activation in rat INS-1 cells assessed as suppression of tunicamycin-induced increase in CHOP protein levels up to 10 uM after 8 hrs by Western blot analysis; type: cell-based; summary of the method: as §1

Compound: O=C(NCc1ccc(Cl)c(Cl)c1)c1ccc(CN2CCCCC2)cc1
- pEC50 (INS1 [1]): 5.74
- Emax (INS1 [2]): 78%

Compound: O=C(NCCc1ccccc1)c1ccc2c(c1)OCCO2
- pEC50 (INS1 [1]): 4.72
- Emax (INS1 [2]): 47%

Compound: C#CCOc1ccc(C(=O)NCCc2ccccc2)cc1
- pEC50 (INS1 [1]): < 4.52
- Emax (INS1 [2]): 54%

Compound: Cc1ccc(C(=O)NCCc2ccccc2)cc1
- pEC50 (INS1 [1]): 4.70
- Emax (INS1 [2]): 25%

Compound: CC(C)Sc1ccccc1C(=O)NCCc1ccccc1
- pEC50 (INS1 [1]): < 4.52
- Emax (INS1 [2]): 30%

Compound: O=C(NCCc1ccc(Cl)c(Cl)c1)c1ccc(CN2CCCCC2)cc1
- pEC50 (INS1 [1]): 4.62
- Emax (INS1 [2]): 71%

Compound: O=C(NCCc1ccc(Cl)cc1)c1ccc(CN2CCCCC2)cc1
- pEC50 (INS1 [1]): 4.68
- Emax (INS1 [2]): 82%

Compound: O=C(NCc1ccc(Cl)cc1)c1ccc2c(c1)OCCO2
- pEC50 (INS1 [1]): 5.55
- Emax (INS1 [2]): 69%

Compound: O=C(NCc1cccc(Br)c1)c1ccc2c(c1)OCCO2
- pEC50 (INS1 [1]): 5.26
- Emax (INS1 [2]): 69%

Compound: COc1cccc(CNC(=O)c2cccc(CN3CCCCC3)c2)c1
- pEC50 (INS1 [1]): 6.02
- Emax (INS1 [2]): 92%

Compound: O=C(NCCc1ccc(Cl)cc1)c1ccc2c(c1)OCCO2
- pEC50 (INS1 [1]): 4.82
- Emax (INS1 [2]): 51%

Compound: COc1ccc(CNC(=O)c2cccc(CN3CCCCC3)c2)cc1
- pEC50 (INS1 [1]): 5.95
- Emax (INS1 [2]): 93%

Compound: O=C(NCCc1ccccc1)c1ccc(F)c(F)c1F
- pEC50 (INS1 [1]): 5.00
- Emax (INS1 [2]): 23%

Compound: O=C(NCc1ccccc1Cl)c1cccc(CN2CCCCC2)c1
- pEC50 (INS1 [1]): 5.69
- Emax (INS1 [2]): 93%

Compound: CN(C)S(=O)(=O)c1ccc(C(=O)NCCc2ccccc2)cc1
- pEC50 (INS1 [1]): 4.72
- Emax (INS1 [2]): 37%

Compound: CS(=O)(=O)Nc1cccc(C(=O)NCCc2ccccc2)c1
- pEC50 (INS1 [1]): 4.60
- Emax (INS1 [2]): 24%

Compound: COc1ccc(CCNC(=O)c2ccc3c(c2)OCCO3)cc1
- pEC50 (INS1 [1]): < 4.52
- Emax (INS1 [2]): 26%

Compound: O=C(NCCc1ccccc1)c1ccc(CN2CCCCC2)cc1
- pEC50 (INS1 [1]): 4.68
- Emax (INS1 [2]): 87%

Compound: O=C(NCc1cccc(C(F)(F)F)c1)c1cccc(CN2CCCCC2)c1
- pEC50 (INS1 [1]): 6.60
- Emax (INS1 [2]): 91%

Compound: O=C(NCCc1ccc(F)cc1)c1ccc2c(c1)OCCO2
- pEC50 (INS1 [1]): 4.68
- Emax (INS1 [2]): 50%

Compound: COc1ccccc1CCNC(=O)c1ccc2c(c1)OCCO2
- pEC50 (INS1 [1]): < 4.52
- Emax (INS1 [2]): 29%

Compound: COc1ccc(C(=O)NCCc2cccc(Cl)c2)cc1OC
- pEC50 (INS1 [1]): 4.62
- Emax (INS1 [2]): 46%

Compound: COc1ccc(CCNC(=O)c2ccc3c(c2)OCCO3)cc1OC
- pEC50 (INS1 [1]): < 4.52
- inhibition [3]: inactive
- inhibition [4]: inactive
- inhibition [5]: inactive
- Emax (INS1 [2]): 5%
- inhibition [6]: inactive

Compound: O=C(NCc1cccc(Cl)c1)c1cccc(CN2CCCCC2)c1
- pEC50 (INS1 [1]): 6.39
- Emax (INS1 [2]): 90%

Compound: O=C(NCc1cccc(Br)c1)c1ccc(CN2CCCCC2)cc1
- pEC50 (INS1 [1]): 5.31
- Emax (INS1 [2]): 81%

Compound: Cc1ccccc1C(=O)NCCc1ccccc1
- Emax (INS1 [2]): 6%

Compound: O=C(NCc1ccccc1Cl)c1ccc(CN2CCCCC2)cc1
- pEC50 (INS1 [1]): 4.89
- Emax (INS1 [2]): 87%

Compound: O=C(NCCc1ccccc1)c1cccc(F)c1
- Emax (INS1 [2]): < 0%

Compound: O=C(NCc1ccc(Cl)cc1)c1cccc(CN2CCCCC2)c1
- pEC50 (INS1 [1]): 6.62
- Emax (INS1 [2]): 93%

Compound: O=C(NCCc1ccccc1)c1cc(F)c(F)c(F)c1F
- Emax (INS1 [2]): < 0%

Compound: O=C(NCc1ccc(Cl)cc1)c1ccc(CN2CCCCC2)cc1
- pEC50 (INS1 [1]): 5.02
- Emax (INS1 [2]): 77%

Compound: O=C(NCc1cccc(Cl)c1)c1ccc2c(c1)OCCO2
- pEC50 (INS1 [1]): 5.02
- Emax (INS1 [2]): 57%

Compound: CCOc1cccc(C(=O)NCCc2ccccc2)c1
- pEC50 (INS1 [1]): 4.59
- Emax (INS1 [2]): 49%

Compound: O=C(NCc1cccc(Cl)c1)c1ccc(CN2CCCCC2)cc1
- pEC50 (INS1 [1]): 5.66
- Emax (INS1 [2]): 80%

Compound: O=C(NCc1ccccc1Cl)c1ccc2c(c1)OCCO2
- pEC50 (INS1 [1]): 4.60
- Emax (INS1 [2]): 43%

Compound: O=C(NCCc1ccccc1)c1ccc(Cl)c(Cl)c1
- pEC50 (INS1 [1]): 4.77
- Emax (INS1 [2]): 42%

Compound: O=C(NCc1ccc(Cl)c(Cl)c1)c1ccc2c(c1)OCCO2
- pEC50 (INS1 [1]): 5.44
- Emax (INS1 [2]): 68%

Compound: O=C(NCCc1cccc(Cl)c1)c1ccc2c(c1)OCO2
- pEC50 (INS1 [1]): 4.60
- Emax (INS1 [2]): 41%

Compound: O=C(NCCc1ccccc1)c1cccc([N+](=O)[O-])c1
- Emax (INS1 [2]): < 0%

Compound: O=C(NCc1ccccc1)c1cccc(CN2CCCCC2)c1
- pEC50 (INS1 [1]): 6.46
- Emax (INS1 [2]): 95%

Compound: O=C(NCCc1cccc(Cl)c1)c1ccc2c(c1)OCCO2
- pEC50 (INS1 [1]): 4.68
- Emax (INS1 [2]): 42%

Compound: COc1ccc(C(=O)NCCc2ccccc2)cc1C
- pEC50 (INS1 [1]): 4.82
- Emax (INS1 [2]): 56%

Compound: O=C(NCc1ccc(Cl)cc1)c1ccccc1CN1CCCCC1
- pEC50 (INS1 [1]): 5.16
- Emax (INS1 [2]): 73%

Compound: O=C(NCc1ccccc1Br)c1ccc2c(c1)OCCO2
- pEC50 (INS1 [1]): 4.60
- Emax (INS1 [2]): 38%

Compound: O=C(NCCc1ccccc1)c1ccc(CN2CCCC2)cc1
- pEC50 (INS1 [1]): 4.96
- Emax (INS1 [2]): 31%

Compound: Nc1cccc(C(=O)NCCc2ccccc2)c1
- Emax (INS1 [2]): < 0%
